In brackets after ≈: the same amount, converted by molar mass. Bounds are passed on as bounds.

Usually MIC stands for the lowest concentration found to suppress growth. For orientation: ED50 means the dose at which the effect has come halfway, by size or by number of responders. Usually LD50 stands for the dose at which mortality reaches 50%.

For one data set, the system named is Staphylococcus aureus. The data set can be described thus: Antibacterial activity against Staphylococcus aureus Tour assessed as growth inhibition. Format: functional.
In a further data set the test system is Clostridium perfringens. Briefly: Antibacterial activity against Clostridium perfringens ISS 30453 assessed as growth inhibition. Format: functional.
Another data set relates to Escherichia coli. Briefly: Antibacterial activity against Escherichia coli SKF 12140 assessed as growth inhibition. Format: functional.
For data set [1], the system named is Trichomonas vaginalis. The data set can be described thus: Antiprotozoal activity against Trichomonas vaginalis assessed as static effect. Format: functional.
Data set [2] concerns Trichomonas vaginalis. Briefly: Antiprotozoal activity against Trichomonas vaginalis assessed as cidal effect. Format: functional.
The subject of data set [3] is Trichomonas vaginalis. Briefly: Antiprotozoal activity against Trichomonas vaginalis infected in po dosed mouse. Format: functional.
Data set [4] has as its system Trichomonas vaginalis. Briefly: Ratio of compound ED50 to metronidazole ED50 for Trichomonas vaginalis infected in po dosed mouse. Format: functional.
Data set [5] in a line: Acute toxicity in po dosed mouse. Format: organism-based. To be noted: in vivo. An outline of the steps: (§1)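 Mice dosed with the agent. LD50 values were computed by the Litchfield and Wilcoxon method.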
Data set [6] is described as follows: Acute toxicity in ip dosed mouse. Format: organism-based. To be noted: in vivo. An outline of the steps:
as §1

For the compound `CC(C)c1cnc([N+](=O)[O-])n1C`, the minimal inhibitory concentration (MIC) was over 300 µg/mL in the data set on Staphylococcus aureus; 5 µg/mL (≈ 29.6 µM) with Clostridium perfringens; over 300 µg/mL with Escherichia coli; 5 µg/mL (≈ 29.6 µM) in the data set with Trichomonas vaginalis [1]; 20 µg/mL (≈ 118 µM) in the data set on Trichomonas vaginalis [2]. In the data set with Trichomonas vaginalis [3], this compound came in with a 50% effective dose (ED50) of 2.03 mg/kg. Further, in the data set on Trichomonas vaginalis [4], the “Ratio ED50” value was 0.17.

On to `Cn1c(C(C)(C)O)cnc1[N+](=O)[O-]`, for which the MIC came out at 100 µg/mL (≈ 540 µM) with Staphylococcus aureus; 25 µg/mL (≈ 135 µM) in the data set on Clostridium perfringens; 100 µg/mL (≈ 540 µM) in the data set with Escherichia coli; 6.2 µg/mL (≈ 33.5 µM) in the data set on Trichomonas vaginalis [1]; 25 µg/mL (≈ 135 µM) with Trichomonas vaginalis [2]. Moreover, the 50% effective dose (ED50) in the data set with Trichomonas vaginalis [3] was 2.5 mg/kg. Also, the “Ratio ED50” value with Trichomonas vaginalis [4] was 0.21. Moreover, the figures for the LD50 in data set [5] and in data set [6] were 698 mg/kg and 475 mg/kg, respectively.

As to `COC(C)(C)c1cnc([N+](=O)[O-])n1C`, the MIC was 100 µg/mL (≈ 502 µM) in the data set on Staphylococcus aureus; 100 µg/mL (≈ 502 µM) in the data set on Clostridium perfringens; over 100 µg/mL in the data set on Escherichia coli; 6.2 µg/mL (≈ 31.1 µM) in the data set with Trichomonas vaginalis [1]; 50 µg/mL (≈ 251 µM) in the data set with Trichomonas vaginalis [2]. Also, the “Ratio ED50” value in the data set with Trichomonas vaginalis [4] stood at 0.19. The compound also had an LD50 in [6] of 225 mg/kg.

`C=C(C)c1cnc([N+](=O)[O-])n1C`: the MIC in the data set with Staphylococcus aureus was over 100 µg/mL; with Clostridium perfringens, 3.1 µg/mL (≈ 18.5 µM); in the data set with Escherichia coli, over 100 µg/mL; in the data set on Trichomonas vaginalis [1], 2 µg/mL (≈ 12 µM); in the data set on Trichomonas vaginalis [2], 10 µg/mL (≈ 59.8 µM). Also, the ED50 with Trichomonas vaginalis [3] came to 32.5 mg/kg. Besides, the “Ratio ED50” value in the data set on Trichomonas vaginalis [4] was 3.25. In addition, in [5], the LD50 is 350 mg/kg.

Regarding `Cn1c(C(C)(O)CO)cnc1[N+](=O)[O-]` (stereo unspecified), the MIC with Staphylococcus aureus is over 100 µg/mL; in the data set with Clostridium perfringens it was 5 µg/mL (≈ 24.9 µM); with Escherichia coli, over 100 µg/mL; with Trichomonas vaginalis [1], 10 µg/mL (≈ 49.7 µM); in the data set with Trichomonas vaginalis [2], 20 µg/mL (≈ 99.4 µM). In the data set on Trichomonas vaginalis [3], the ED50 was over 80 mg/kg. Besides, in the data set on Trichomonas vaginalis [4], the “Ratio ED50” value is over 8. The compound further registered an LD50 in data set [5] of over 1000 mg/kg.

In the case of `Cc1ncc([N+](=O)[O-])n1CCO` [METRONIDAZOLE], the MIC in the data set with Staphylococcus aureus is over 300 µg/mL; in the data set on Clostridium perfringens, 0.5 µg/mL (≈ 2.92 µM); in the data set on Escherichia coli, over 300 µg/mL; in the data set on Trichomonas vaginalis [1], 0.5 µg/mL (≈ 2.92 µM); in the data set on Trichomonas vaginalis [2], 5 µg/mL (≈ 29.2 µM). The compound also yielded an ED50 with Trichomonas vaginalis [3] of 11.5 mg/kg. The “Ratio ED50” value in the data set with Trichomonas vaginalis [4] is 1.

Source of the values: ChEMBL document CHEMBL3272244, “Synthesis and biological activity of two metabolites of 1-methyl-5-(1-methylethyl)-2-nitro-1 H-imidazole, an antiprotozoal agent” (J Med Chem, 1977).
